# Reference: ChEMBL document CHEMBL3124866, “Small molecular antibacterial peptoid mimics: the simpler the better!” (J Med Chem, 2014)
# How the values were obtained:
# Klebsiella pneumoniae = experiment: Antibacterial activity against beta-lactam-resistant Klebsiella pneumoniae ATCC 700603 after 24 hrs by broth microdilution assay; assay type: functional
# Method in brief: (§1)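 MIC by broth microdilution. Cultures were grown 6 h to ~10^9 cfu/mL, then diluted to 10^5 cfu/mL. Media: yeast-dextrose broth for MRSA, BHI for VRE, and beef extract/peptone nutrient broth for K. pneumoniae. Compounds were serially diluted in water, 50 µL added to 150 µL cells, and incubated 24 h at 37 °C. OD600 triplicates were sigmoid-fitted; MIC is the point where OD equals the no-bacteria control. Mean ± SEM of ≥2 experiments.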
# Pseudomonas aeruginosa = experiment: Antibacterial activity against drug-sensitive Pseudomonas aeruginosa ATCC 4676 after 24 hrs by broth microdilution assay; assay type: functional
# Method in brief: (§2)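 Bacteria grown 6 h to ~10^9 cfu/mL and diluted to 10^5 cfu/mL in nutrient media. Growth media were LB (E. coli), yeast-dextrose broth (S. aureus, P. aeruginosa) and BHI (E. faecium). Compound was serially diluted in water and added 1:3 to bacteria, then incubated 37 °C for 24 h with OD600 read-out. Triplicate ODs were sigmoid-fitted; MIC was taken where OD matched the no-bacteria control. At least two independent experiments.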
# Escherichia coli [1] = experiment: Antibacterial activity against drug-sensitive Escherichia coli MTCC 443 after 24 hrs by broth microdilution assay; assay type: functional; method in brief: as §2
# Enterococcus faecium [2] = experiment: Antibacterial activity against vancomycin-resistant Enterococcus faecium ATCC 51559 after 24 hrs by broth microdilution assay; assay type: functional; method in brief: as §1
# Staphylococcus aureus [3] = experiment: Antibacterial activity against methicillin-resistant Staphylococcus aureus ATCC 33591 after 24 hrs by broth microdilution assay; assay type: functional; method in brief: as §1
# Staphylococcus aureus [4] = experiment: Antibacterial activity against drug-sensitive Staphylococcus aureus MTCC 737 after 24 hrs by broth microdilution assay; assay type: functional; method in brief: as §2
# Enterococcus faecium [5] = experiment: Antibacterial activity against drug-sensitive Enterococcus faecium ATCC 19634 after 24 hrs by broth microdilution assay; assay type: functional; method in brief: as §2
# [6] = Retention time of the compound by HPLC analysis; assay type: physicochemical
# [7] = Hemolytic activity in human erythrocytes after 1 hr by spectrophotometric analysis; assay type: ADME, cell-based, Erythrocyte
# Method in brief: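 Heparinized fresh human erythrocytes at 5 vol% in PBS pH 7.4 were mixed 3:1 with serially diluted compound and held 1 h at 37 °C. Plates were centrifuged and supernatant A540 read. Hemolysis was scaled between an untreated control and a Triton X-100 (100% lysis) control. HC50 is the mean of at least two independent triplicate experiments.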
# Escherichia coli [8] = experiment: Ratio of MSI-78 MIC to compound MIC for Escherichia coli; assay type: functional
Compound,MIC (Klebsiella pneumoniae) [µg/mL],MIC (Pseudomonas aeruginosa) [µg/mL],MIC (Escherichia coli [1]) [µg/mL],MIC (Enterococcus faecium [2]) [µg/mL],MIC (Staphylococcus aureus [3]) [µg/mL],MIC (Staphylococcus aureus [4]) [µg/mL],MIC (Enterococcus faecium [5]) [µg/mL],"MIC (Klebsiella pneumoniae; ATCC 700603, 24 h) [µg/mL]",Retention_time [6] [min],HC50 at 1 h [7] [µg/mL],"MIC (Pseudomonas aeruginosa; ATCC 4676, 24 h) [µg/mL]","MIC (Escherichia coli [1]; MTCC 443, 24 h) [µg/mL]","MIC (Enterococcus faecium [2]; ATCC 51559, 24 h) [µg/mL]","MIC (Staphylococcus aureus [3]; ATCC 33591, 24 h) [µg/mL]","MIC (Staphylococcus aureus [4]; MTCC 737, 24 h) [µg/mL]","MIC (Enterococcus faecium [5]; ATCC 19634, 24 h) [µg/mL]",Ratio (Escherichia coli [8])
COLISTIN,1.2,0.4,0.4,> 100,54,20,> 100,,,,,,,,,,
CCN(Cc1c2ccccc2c(Cl)c2ccccc12)C(=O)[C@@H](N)CCCCN.O=C(O)C(F)(F)F.O=C(O)C(F)(F)F,,,,,,,,31,11.8,118,4,25,7.2,21,11,13.6,
CCCCCCCCCCCCCCN(Cc1ccccc1)C(=O)[C@@H](N)CCCCN.O=C(O)C(F)(F)F.O=C(O)C(F)(F)F,,,,,,,,4,15.8,50,2.8,3.1,2.5,2.5,3.1,2,
CCCCCCN(Cc1ccccc1)C(=O)[C@@H](N)CCCCN.O=C(O)C(F)(F)F.O=C(O)C(F)(F)F,,,,,,,,> 100,10.6,> 1000,> 100,> 100,,> 100,> 100,> 100,
CCCCCCCCN(Cc1ccccc1)C(=O)[C@@H](N)CCCCN.O=C(O)C(F)(F)F.O=C(O)C(F)(F)F,,,,,,,,> 100,12.1,325,60,51,> 100,> 100,46,60,
CCCCN(Cc1ccccc1)C(=O)[C@@H](N)CCCCN.O=C(O)C(F)(F)F.O=C(O)C(F)(F)F,,,,,,,,> 100,9.4,> 1000,> 100,> 100,,> 100,> 100,> 100,
CCCCN(Cc1c2ccccc2c(Cl)c2ccccc12)C(=O)[C@@H](N)CCCCN.O=C(O)C(F)(F)F.O=C(O)C(F)(F)F,,,,,,,,17,12.4,91,1.9,4.8,5.3,6.3,5.3,4.5,
CCCCCCCCN(Cc1c2ccccc2c(Cl)c2ccccc12)C(=O)[C@@H](N)CCCCN.O=C(O)C(F)(F)F.O=C(O)C(F)(F)F,,,,,,,,4.3,14.6,64,3.8,2.9,3,2.3,2.2,2.5,5
CCCCCCCCCCN(Cc1ccccc1)C(=O)[C@@H](N)CCCCN.O=C(O)C(F)(F)F.O=C(O)C(F)(F)F,,,,,,,,31,13.4,95,4,6.5,5.8,15.7,5.7,6.5,
CCCCCCCCCCCCN(Cc1ccccc1)C(=O)[C@@H](N)CCCCN.O=C(O)C(F)(F)F.O=C(O)C(F)(F)F,,,,,,,,,14.5,45,4,5,3.3,2.9,2.7,2.6,
CCCCCCCCCCCCN(Cc1cccc2ccccc12)C(=O)[C@@H](N)CCCCN.O=C(O)C(F)(F)F.O=C(O)C(F)(F)F,,,,,,,,4,15.1,56,3.2,3.1,3.4,2.7,3,1.6,
CCCCCCCCN(Cc1cccc2ccccc12)C(=O)[C@@H](N)CCCCN.O=C(O)C(F)(F)F.O=C(O)C(F)(F)F,,,,,,,,13,12.9,60,5.4,5,7,4.4,6.3,5.5,
CCCCCCCCCCN(Cc1cccc2ccccc12)C(=O)[C@@H](N)CCCCN.O=C(O)C(F)(F)F.O=C(O)C(F)(F)F,,,,,,,,5.8,14.2,54,3,4,1.6,2.6,2.5,3.5,
CCCCN(Cc1cccc2ccccc12)C(=O)[C@@H](N)CCCCN.O=C(O)C(F)(F)F.O=C(O)C(F)(F)F,,,,,,,,> 100,10.8,> 1000,> 100,> 100,> 100,> 100,> 100,> 100,
CN[C@H](CC(C)C)C(=O)N[C@H]1C(=O)N[C@@H](CC(N)=O)C(=O)N[C@H]2C(=O)N[C@H]3C(=O)N[C@H](C(=O)N[C@H](C(=O)O)c4cc(O)cc(O)c4-c4cc3ccc4O)[C@H](O)c3ccc(c(Cl)c3)Oc3cc2cc(c3O[C@@H]2O[C@H](CO)[C@@H](O)[C@H](O)[C@H]2O[C@H]2C[C@](C)(N)[C@H](O)[C@H](C)O2)Oc2ccc(cc2Cl)[C@H]1O [VANCOMYCIN],,,,,,,,,,,,,> 100,0.9,0.9,0.87,
CCCCCCCCCCN(Cc1c2ccccc2c(Cl)c2ccccc12)C(=O)[C@@H](N)CCCCN.O=C(O)C(F)(F)F.O=C(O)C(F)(F)F,,,,,,,,7.6,15.6,71,11,26,5.6,4.6,7.1,4.9,
